pIC50: −log10 of the molar value.
Legend:
Galanin receptor type 2 [1] = target: T1, Galanin receptor type 2 (Homo sapiens, UniProt O43603); test: Displacement of [125I]galanin from GalR2 by gamma counting
T1 sequence (O43603 whole entry): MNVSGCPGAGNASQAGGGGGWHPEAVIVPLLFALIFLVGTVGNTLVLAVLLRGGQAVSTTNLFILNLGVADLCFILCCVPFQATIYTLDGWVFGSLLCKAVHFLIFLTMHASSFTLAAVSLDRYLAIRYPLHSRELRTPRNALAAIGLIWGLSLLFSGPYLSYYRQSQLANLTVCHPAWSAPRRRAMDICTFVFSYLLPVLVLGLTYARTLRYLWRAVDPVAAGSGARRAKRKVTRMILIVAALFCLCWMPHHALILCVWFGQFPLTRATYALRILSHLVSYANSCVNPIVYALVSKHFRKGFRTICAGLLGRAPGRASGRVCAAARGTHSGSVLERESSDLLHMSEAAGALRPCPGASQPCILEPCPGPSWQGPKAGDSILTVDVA
In short: (§1)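 Full-curve competition over 10 nM–100 μM, with a rat galanin control on every plate. Compounds were diluted in 20% DMSO. Membranes were GalR1 2.5 μg or GalR2 5 μg, with 125I porcine galanin at 0.1 nM (GalR1) or 0.15 nM (GalR2), 1 h at room temperature. Filtration, washing and γ-counting followed. IC50 came from a nonlinear one-site competition fit, reported only when the curve bottom fell below 35% of total binding.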

[2] = target: T2, Galanin receptor type 2 (Homo sapiens) (UniProt O43603); test: Displacement of [125I]galanin from GalR2 at 1 uM by gamma counting
T2 sequence (whole entry): T1 sequence (O43603 whole entry)
In short: (§2)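 Single-point screen at 1 and 10 μM, in duplicate, with two screens per receptor. Final 125I porcine galanin was 0.1 nM (GalR1) or 0.15 nM (GalR2). Incubation 1 h, room temperature. Filtration through PEI-treated glass fibre, cold PBS/Triton washes, γ-counting.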

[3] = target: T2, Galanin receptor type 2 (Homo sapiens); test: Displacement of [125I]galanin from GalR2 at 10 uM by gamma counting; in short: as §2
Galanin receptor type 1 [4] = target: T3, Galanin receptor type 1 (Homo sapiens, UniProt P47211); test: Displacement of [125I]galanin from GalR1 by gamma counting; in short: as §1
T3 sequence (P47211 whole entry): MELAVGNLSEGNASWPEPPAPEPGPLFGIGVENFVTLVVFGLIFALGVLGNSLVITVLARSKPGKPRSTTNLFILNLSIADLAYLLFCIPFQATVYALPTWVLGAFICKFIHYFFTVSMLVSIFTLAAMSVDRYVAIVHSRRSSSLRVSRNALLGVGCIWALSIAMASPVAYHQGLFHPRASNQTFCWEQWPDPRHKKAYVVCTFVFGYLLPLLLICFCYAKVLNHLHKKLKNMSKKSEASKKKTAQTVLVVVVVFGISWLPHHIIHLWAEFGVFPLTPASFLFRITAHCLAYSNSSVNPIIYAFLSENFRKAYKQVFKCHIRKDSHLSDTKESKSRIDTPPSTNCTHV

Galanin receptor type 1 [5] = target: T3, Galanin receptor type 1; test: Displacement of [125I]galanin from GalR1 at 100 uM by gamma counting
Galanin receptor type 2 [6] = target: T1, Galanin receptor type 2; test: Displacement of [125I]galanin from GalR2 at 100 uM by gamma counting

Structure (SMILES) | pIC50 (Galanin receptor type 2 [1]) | inhibition [2] [%] | inhibition [3] [%] | pIC50 (Galanin receptor type 1 [4]) | IC50 (Galanin receptor type 1 [5]) | IC50 (Galanin receptor type 2 [6])
Cc1c(F)cccc1Nc1cc(N2CCCCC2)nc(N2CCCN(c3ncccc3C(F)(F)F)CC2)n1 | 6.25 | > 50 | > 50 | 5.89 |  | 
COc1ccc(Nc2cc(Nc3ccc(OC)cc3)nc(N3CCCC3)n2)cc1 | 5.09 | > 50 | > 50 |  | Not Active | 
COc1ccc(Nc2nc(NCC3CCCCC3)cc(Nc3ccc(OC)c(F)c3)n2)cc1 |  | > 50 | > 50 | 5.42 |  | Not Active
COc1ccc(Nc2cc(Nc3ccc(OC(F)(F)F)cc3)nc(NC3CCCCC3)n2)cc1 | 5.97 | > 50 | > 50 | 5.23 |  | 
COc1ccc(Nc2nc(Nc3ccc(OC)c(F)c3)cc(N3CCCC(C)C3)n2)cc1 (stereo not drawn) | 5.87 | > 50 | > 50 | 5.17 |  | 
COc1ccc(Nc2cc(N3CCCCC3)nc(N3CCCN(c4ncccc4C(F)(F)F)CC3)n2)cc1 | 5.72 | > 50 | > 50 | 5.47 |  | 
COc1ccc(Nc2nc(Nc3ccc(OC(F)(F)F)cc3)cc(N3CCCCC3)n2)cc1 | 6.48 | > 50 | > 50 |  | Not Active | 
COc1ccc(Nc2cc(Nc3ccc(OC(F)F)cc3)nc(NC3CCCCC3)n2)cc1 | 4.90 | > 50 | > 50 | 4.56 |  | 
FC(F)(F)Oc1ccc(Nc2cc(Nc3ccccc3)nc(N3CCCCC3)n2)cc1 |  |  |  |  | Not Active | Not Active
Cc1ccc(C)c(Nc2cc(Nc3ccccc3)nc(N3CCCCC3)n2)c1 | 5.34 | > 50 | > 50 |  | Not Active | 
COc1ccc(Nc2nc(Nc3ccc(OC)c(F)c3)cc(N3CCC(N4CCCCC4)CC3)n2)cc1 |  |  |  | 4.80 |  | Not Active
CCN(CC)c1cc(Nc2ccc(OC)c(F)c2)nc(Nc2ccc(OC)cc2)n1 | 5.55 | > 50 | > 50 |  | Not Active | 
COc1ccc(Nc2cc(Nc3ccccc3)nc(N3CCCCC3)n2)cc1F | 5.06 | > 50 | > 50 | 5.17 |  | 
COc1ccc(Nc2nc(Nc3ccc(OC)c(F)c3)cc(N3CCCC3)n2)cc1 |  |  |  |  | Not Active | Not Active
COc1ccc(Nc2nc(Nc3ccc(OC)c(F)c3)cc(N3CCN(c4ccccc4)CC3)n2)cc1 | 4.60 | > 50 | > 50 | 5.17 |  | 
COc1ccc(Nc2nc(Nc3ccc(F)cc3C)cc(N3CCCCC3)n2)cc1 | 6.01 | > 50 | > 50 |  | Not Active | 
FC(F)Oc1cccc(Nc2cc(Nc3ccccc3)nc(N3CCCCC3)n2)c1 | 5.38 | > 50 | > 50 | 5.16 |  | 
COc1ccc(Nc2nc(Nc3ccc(F)c(Cl)c3)cc(N3CCCCC3)n2)cc1 | 5.38 | > 50 | > 50 |  | Not Active | 
COc1ccc(Nc2nc(Nc3ccc(OC)c(F)c3)cc(N3CCC(C)CC3)n2)cc1 |  |  |  |  | Not Active | Not Active
COc1ccc(Nc2nc(Nc3ccc(OC)c(F)c3)cc(N3CCN(c4ncccn4)CC3)n2)cc1 |  |  |  | 5.42 |  | Not Active
COc1ccc(Nc2nc(Nc3ccc(OC)c(F)c3)cc(N3CCCCC3C)n2)cc1 (stereo not drawn) |  |  |  |  | Not Active | Not Active
COc1ccc(Nc2cc(Nc3cccc(OC)c3)nc(N3CCCC3)n2)cc1 | 6.03 | > 50 | > 50 | 5.34 |  | 

Structure (SMILES) | pIC50 (Galanin receptor type 2 [1]) | inhibition [2] [%] | inhibition [3] [%] | pIC50 (Galanin receptor type 1 [4]) | IC50 (Galanin receptor type 1 [5]) | IC50 (Galanin receptor type 2 [6])
COc1ccc(Nc2nc(Nc3ccc(OC(F)F)cc3)cc(N3CCCCC3)n2)cc1 |  |  |  |  | Not Active | Not Active
COc1ccc(Nc2nc(Nc3ccc(OC)c(F)c3)cc(N3CCCN(C(=O)OC(C)(C)C)CC3)n2)cc1 | 5.04 | > 50 | > 50 | 5.55 |  | 
COc1ccc(Nc2cc(Nc3cccc(OC(F)F)c3)nc(NC3CCCCC3)n2)cc1 | 6.11 | > 50 | > 50 | 5.30 |  | 
Cc1ccc(C)c(Nc2cc(N3CCCCC3)nc(N3CCCN(c4ncccc4C(F)(F)F)CC3)n2)c1 | 5.68 | > 50 | > 50 | 5.41 |  | 
FC(F)(F)Oc1cccc(Nc2cc(Nc3ccccc3)nc(N3CCCCC3)n2)c1 | 5.18 | > 50 | > 50 | 4.46 |  | 
COc1ccc(Nc2nc(Nc3ccc(OC)c(F)c3)cc(N3CCCCCC3)n2)cc1 | 6.11 | > 50 | > 50 | 5.26 |  | 
COc1ccc(Nc2cc(N3CCN(c4ccccc4)CC3)nc(N3CCCC3)n2)cc1 | 5.47 | > 50 | > 50 | 4.89 |  | 
COc1ccc(Nc2nc(Nc3ccc(OC)c(F)c3)cc(N3CCCCC3)n2)cc1 | 6.37 | > 50 | > 50 |  | Not Active | 
c1ccc(Nc2cc(NCc3ccc4c(c3)OCO4)nc(N3CCCCC3)n2)cc1 | 5.43 | > 50 | > 50 |  | Not Active | 
COc1ccc(Nc2cc(Nc3cccc(OC(F)(F)F)c3)nc(NC3CCCCC3)n2)cc1 | 6.26 | > 50 | > 50 | 5.17 |  | 
COc1ccc(Nc2nc(Nc3cccc(F)c3C)cc(N3CCCCC3)n2)cc1 | 6.42 | > 50 | > 50 |  | Not Active | 
COc1ccc(Nc2cc(Nc3cccc(OC)c3)nc(NC3CCCCC3)n2)cc1 | 5.76 | > 50 | > 50 | 5.25 |  | 
COc1ccc(Nc2cc(Nc3ccccc3)nc(N3CCCCC3)n2)cc1 | 5.96 | > 50 | > 50 | 5.07 |  | 
COc1ccc(Nc2nc(Nc3cccc(OC(F)(F)F)c3)cc(N3CCCCC3)n2)cc1 | 6.42 | > 50 | > 50 |  | Not Active | 
COc1ccc(Nc2nc(Nc3cc(C)ccc3C)cc(N3CCCCC3)n2)cc1 | 6.36 | > 50 | > 50 |  | Not Active | 
COc1ccc(Nc2nc(Nc3ccc(C)cc3C)cc(N3CCCCC3)n2)cc1 | 5.93 | > 50 | > 50 |  | Not Active | 
COc1ccc(Nc2cc(N3CCCCC3)nc(N3CCCN(c4ncccc4C(F)(F)F)CC3)n2)cc1F | 5.69 | > 50 | > 50 | 5.20 |  | 
COc1ccc(Nc2nc(Nc3ccc(C(F)(F)F)cc3)cc(N3CCCCC3)n2)cc1 | 6.11 | > 50 | > 50 |  | Not Active | 
COc1ccc(Nc2nc(NCc3cccc(C(F)(F)F)c3)cc(N3CCCCC3)n2)cc1 | 5.71 | > 50 | > 50 |  | Not Active | 
COc1ccc(Nc2nc(Nc3cccc(OC(F)F)c3)cc(N3CCCCC3)n2)cc1 | 6.27 | > 50 | > 50 |  | Not Active | 
FC(F)Oc1ccc(Nc2cc(Nc3ccccc3)nc(N3CCCCC3)n2)cc1 | 5.47 | > 50 | > 50 |  | Not Active | 
